The values below come from BindingDB's records for PubMed 36760746 (n/a, 2023).

This experiment concerns the target Induced myeloid leukemia cell differentiation protein Mcl-1 (Homo sapiens, UniProt Q07820). As to the kind of experiment: Inhibition of FITC-labelled BAK BH3 peptide to 6His-MBP tagged recombinant human MCL-1 (172 to 327 residues) expressed in Escherichia coli assessed as inhibition constant by fluorescence polarization competition assay. Summed up: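 Fluorescence polarization competition: compounds titrated into a mixture of MCL-1 (residues 172–327) and FITC-labelled BAK BH3 peptide. Displacement of the peptide was followed by the change in polarization, and Ki was derived from the competition titration.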
For orientation: Fluorescence polarisation rises when a labelled molecule tumbles more slowly, as on binding a larger partner.

For orientation: Ki means a measure of affinity in units of concentration, obtained from inhibition or displacement.

Each structure is given as a SMILES string. Some results are limits rather than exact numbers.

Chain of Induced myeloid leukemia cell differentiation protein Mcl-1 (Q07820 whole entry, the tested form may be a part): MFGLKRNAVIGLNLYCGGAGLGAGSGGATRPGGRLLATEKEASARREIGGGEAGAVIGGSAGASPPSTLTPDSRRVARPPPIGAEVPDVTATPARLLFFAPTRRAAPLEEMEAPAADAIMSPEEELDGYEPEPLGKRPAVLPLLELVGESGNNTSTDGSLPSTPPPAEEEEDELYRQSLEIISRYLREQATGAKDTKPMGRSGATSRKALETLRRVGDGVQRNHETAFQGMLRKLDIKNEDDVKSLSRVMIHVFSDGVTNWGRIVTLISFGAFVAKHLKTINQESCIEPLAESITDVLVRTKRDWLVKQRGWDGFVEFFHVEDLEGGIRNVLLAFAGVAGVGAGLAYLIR

`CC(C)CN(c1cccc(C(=O)O)c1)S(=O)(=O)c1ccccc1` [3-(N-isobutylphenyl-sulfonamido) benzoic acid]: the Ki was greater than 500 µM. For the molecule `CC(C)CN(c1ccc(C(=O)O)cc1)S(=O)(=O)c1ccc2ccccc2c1` [4-(N-isobutylnaphthalene-2-sulfonamido) benzoic acid], the Ki is greater than 500 µM. Take `CC(C)CN(c1ccc(C(=O)O)cc1)S(=O)(=O)c1ccccc1` [4-(N-isobutylphenyl-sulfonamido) benzoic acid]: the Ki was greater than 500 µM. In the case of `CC(C)CN(c1cccc(C(=O)O)c1)S(=O)(=O)c1ccc(F)cc1` [3-(4-fluoro-N-isobutylphenyl-sulfonamido) benzoic acid], the Ki is greater than 500 µM. For the molecule `CC(C)CN(c1cccc(C(=O)O)c1)S(=O)(=O)c1ccc(-c2ccccc2)cc1` [3-(N-isobutyl-[1,1'-biphenyl]-4-ylsulfonamido) benzoic acid], the inhibition constant Ki was greater than 500 µM. Then `CC(C)CN(c1ccc(C(=O)O)cc1)S(=O)(=O)c1ccc(F)cc1` [4-(4-fluoro-N-isobutylphenyl-sulfonamido) benzoic acid], with greater than 500 µM.
